Measurements taken from article PMC3270116 (Analytical Biochemistry, 2011).
Entries after “also recorded” stand apart in the source; their conditions may differ.

How the values were obtained:
[1] = target: T1, serine racemase (SR) in C6 cells (Rattus norvegicus, UniProt Q76EQ0); assay: CE-LIF measurement of intra-cellular D-Ser production in C6 cells; assay type: cell-based; details: for intra-cellular D-Ser production: 36 h, C6, n = 3
T1 sequence (Q76EQ0 1-333): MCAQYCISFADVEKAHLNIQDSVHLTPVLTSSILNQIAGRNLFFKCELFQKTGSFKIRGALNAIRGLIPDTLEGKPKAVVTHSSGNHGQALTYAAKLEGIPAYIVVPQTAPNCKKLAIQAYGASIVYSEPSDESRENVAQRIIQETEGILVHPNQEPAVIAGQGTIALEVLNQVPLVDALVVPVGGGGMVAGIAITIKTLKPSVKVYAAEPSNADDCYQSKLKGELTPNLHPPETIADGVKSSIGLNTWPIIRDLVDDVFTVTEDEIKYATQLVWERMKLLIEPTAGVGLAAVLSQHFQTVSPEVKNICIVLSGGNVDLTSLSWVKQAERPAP
Method in brief: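 C6 cells in DMEM with L-Gln, 10% FBS and 1% penicillin/streptomycin were grown at 37 °C in 5% CO2 to >70% confluence. They were then incubated for 36 h in medium with substrate amino acid (0–20 mM) or inhibitor amino acid (0–8 mM), in triplicate. ACN extracts with D-Arg internal standard were FITC-labelled, then run by CE-LIF in 0.5 mM HP-β-CD/80 mM borate, pH 9.3. D-Ser was quantified by area ratio to FITC-D-Arg.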

[2] = target: T2, serine racemase (SR) in PC-12 cells (Rattus norvegicus, UniProt Q76EQ0); assay: CE-LIF measurement of intra-cellular D-Ser production in PC-12 cells; assay type: cell-based; details: for intra-cellular D-Ser production: 36 h, PC-12, n = 3
T2 sequence (Q76EQ0 1-333): T1 sequence (Q76EQ0 1-333)
Method in brief: (§1)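 PC-12 cells were kept in RPMI-1640 with 10% horse serum and 5% FBS, and 1321N1 cells in DMEM with 10% FBS. […] Pellets were spiked with D-Arg internal standard, ACN-extracted, dried and FITC-labelled. CE-LIF used 0.5 mM HP-β-CD in 80 mM borate, pH 9.3.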

[3] = test system: SR protein (monomer and dimer) in PC-12 cells; assay: Western blot of SR protein expression in PC-12 cells; assay type: cell-based, rat; details: PC-12, Gly 6 mM, 36-h treatment
Method in brief: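 Lysates were BCA-assayed, and 20 μg protein per lane was run on reducing 4–12% SDS-PAGE and moved to PVDF. Blots were blocked in 5% milk, probed with a […] SR antibody, then an HRP secondary, and detected by ECL. Bands were quantified by densitometry, normalised to β-actin, n=2.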

[4] = test system: SR purified from mouse brain; details: cited from earlier work
[5] = target: purified recombinant human SR; details: cited from earlier work
[6] = target: T3, serine racemase (SR) in HepG2 cells (Homo sapiens, UniProt Q9GZT4); assay: CE-LIF measurement of intra-cellular D-Ser production in HepG2 cells; assay type: cell-based; details: 36 h, HepG2, n = 3
T3 sequence (Q9GZT4 1-340): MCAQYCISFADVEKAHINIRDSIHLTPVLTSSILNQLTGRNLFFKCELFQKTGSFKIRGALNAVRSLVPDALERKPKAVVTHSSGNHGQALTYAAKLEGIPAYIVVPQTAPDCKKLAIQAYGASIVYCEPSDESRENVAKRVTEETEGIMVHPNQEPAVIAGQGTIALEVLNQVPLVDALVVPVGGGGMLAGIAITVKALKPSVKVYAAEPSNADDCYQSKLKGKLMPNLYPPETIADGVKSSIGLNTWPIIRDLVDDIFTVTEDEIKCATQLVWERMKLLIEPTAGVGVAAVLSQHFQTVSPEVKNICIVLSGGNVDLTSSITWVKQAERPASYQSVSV
Method in brief: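 Medium for HepG2 was EMEM with 1% L-Gln, 10% FBS, 1% sodium pyruvate and 1% penicillin/streptomycin. Cells at >70% confluence (37 °C, 5% CO2) were exposed for 36 h to medium with substrate amino acid (0–20 mM) or inhibitor amino acid (0–8 mM), in triplicate. Cell extracts in ACN with D-Arg internal standard were FITC-derivatized. CE-LIF used 0.5 mM HP-β-CD in 80 mM borate, pH 9.3, with D-Ser quantified against FITC-D-Arg.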

[7] = target: T4, serine racemase (SR) in 1321N1 cells (Homo sapiens, UniProt Q9GZT4); assay: CE-LIF measurement of intra-cellular D-Ser production in 1321N1 cells; assay type: cell-based; details: for intra-cellular D-Ser production: 36 h, 1321N1, n = 3
T4 sequence (Q9GZT4 1-340): T3 sequence (Q9GZT4 1-340)
Method in brief: as §1

NCC(=O)O [Gly, glycine]
reduction in intra-cellular D-Ser concentrations ([1]; C6, Gly 0.25 to 8.0 mM added to incubation buffer): 97%
intra-cellular D-Ser production ([1]; Gly 0.25 mM in media): 3.74 ± 0.12
intra-cellular D-Ser production ([1]; Gly 0.50 mM in media): 3.49 ± 0.17
intra-cellular D-Ser production ([1]; Gly 1.0 mM in media): 3.15 ± 0.13
intra-cellular D-Ser production ([1]; Gly 2.0 mM in media): 1.69 ± 0.14
intra-cellular D-Ser production ([1]; Gly 4.0 mM in media): 0.51 ± 0.11
intra-cellular D-Ser production ([1]; Gly 6.0 mM in media): 0.41 ± 0.07
intra-cellular D-Ser production ([1]; Gly 8.0 mM in media): 0.11 ± 0.07
intra-cellular D-Ser production ([2]; Gly 0.25 mM in media): 15.91 ± 1.72
intra-cellular D-Ser production ([2]; Gly 0.50 mM in media): 13.86 ± 2.02
intra-cellular D-Ser production ([2]; Gly 1.0 mM in media): 11.59 ± 2.43
intra-cellular D-Ser production ([2]; Gly 2.0 mM in media): 8.30 ± 0.51
intra-cellular D-Ser production ([2]; Gly 4.0 mM in media): 7.82 ± 0.49
intra-cellular D-Ser production ([2]; Gly 6.0 mM in media): 4.64 ± 1.36
intra-cellular D-Ser production ([2]; Gly 8.0 mM in media): 2.72 ± 0.44
decrease in intra-cellular D-Ser ([2]; PC-12, 6 mM Gly): 77%
IC50 ([2]; read-out: IC50 for the Gly inhibition of SR, PC-12, 36 h, n = 3): 1240 ± 390 µM
SR dimer or SR monomer expression relative to control [3]: neither of these treatments produced a significant change; also recorded: without causing a significant change
reduction in the D-Ser production ([4]; 2 mM Gly in incubation media): 80%
Ki ([4]; competitive inhibitor): 150 µM
Ki [5]: 370 µM
intra-cellular D-Ser production ([6]; Gly 0.25 mM in media): 14.96 ± 0.91
intra-cellular D-Ser production ([6]; Gly 0.50 mM in media): 13.85 ± 0.22
intra-cellular D-Ser production ([6]; Gly 1.0 mM in media): 10.88 ± 0.17
intra-cellular D-Ser production ([6]; Gly 2.0 mM in media): 10.77 ± 0.14
intra-cellular D-Ser production ([6]; Gly 4.0 mM in media): 10.31 ± 0.32
intra-cellular D-Ser production ([6]; Gly 6.0 mM in media): 8.60 ± 0.12
intra-cellular D-Ser production ([6]; Gly 8.0 mM in media): 7.78 ± 0.27
reduction in intra-cellular D-Ser concentrations ([7]; 1321N1, Gly 0.25 to 8.0 mM added to incubation buffer): 35%
intra-cellular D-Ser production ([7]; Gly 0.25 mM in media): 9.05 ± 2.48
intra-cellular D-Ser production ([7]; Gly 0.50 mM in media): 8.34 ± 2.16
intra-cellular D-Ser production ([7]; Gly 1.0 mM in media): 7.38 ± 2.01
intra-cellular D-Ser production ([7]; Gly 2.0 mM in media): 6.69 ± 1.80
intra-cellular D-Ser production ([7]; Gly 4.0 mM in media): 6.53 ± 1.98
intra-cellular D-Ser production ([7]; Gly 6.0 mM in media): 6.32 ± 1.83
intra-cellular D-Ser production ([7]; Gly 8.0 mM in media): 6.29 ± 1.04
IC50 ([7]; read-out: IC50 for the Gly inhibition of SR, 1321N1, 36 h, n = 3): 680 ± 150 µM
